Results on 4 compounds are retold here after ChEMBL document CHEMBL1125571, “Potent inhibitors of platelet aggregation based upon the Arg-Gly-Asp-Phe sequence of fibrinogen. A proposal on the nature of the binding interaction between the Asp-carboxylate of RGDX mimetics and the platelet GP IIb-IIIa receptor” (J Med Chem, 1992).

Experiment [1] concerns the target T1, Integrin alpha-IIb/beta-3 (Homo sapiens, UniProt P05106+P08514). Nature of the experiment: Inhibition of Fibrinogen receptor binding. Type of experiment: protein-complex assay.
Experiment [2] concerns the target T1, Integrin alpha-IIb/beta-3. Nature of the experiment: Inhibition of platelet aggregation (PRP) (inactive). Type of experiment: functional. The gist of the method:
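Aggregation of platelets in platelet-rich plasma was induced with ADP, and inhibition of this aggregation was measured.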

The target of experiment [3] is T1, Integrin alpha-IIb/beta-3. Nature of the experiment: Inhibition of 125 I-Fibrinogen binding to Fibrinogen receptor (inactive). Type of experiment: protein-complex assay.
For experiment [4], the target named is T1, Integrin alpha-IIb/beta-3. Nature of the experiment: Inhibition of 125 I-Fibrinogen binding to Fibrinogen receptor. Type of experiment: protein-complex assay.

T1 sequence (P05106 27-788 limits assumed): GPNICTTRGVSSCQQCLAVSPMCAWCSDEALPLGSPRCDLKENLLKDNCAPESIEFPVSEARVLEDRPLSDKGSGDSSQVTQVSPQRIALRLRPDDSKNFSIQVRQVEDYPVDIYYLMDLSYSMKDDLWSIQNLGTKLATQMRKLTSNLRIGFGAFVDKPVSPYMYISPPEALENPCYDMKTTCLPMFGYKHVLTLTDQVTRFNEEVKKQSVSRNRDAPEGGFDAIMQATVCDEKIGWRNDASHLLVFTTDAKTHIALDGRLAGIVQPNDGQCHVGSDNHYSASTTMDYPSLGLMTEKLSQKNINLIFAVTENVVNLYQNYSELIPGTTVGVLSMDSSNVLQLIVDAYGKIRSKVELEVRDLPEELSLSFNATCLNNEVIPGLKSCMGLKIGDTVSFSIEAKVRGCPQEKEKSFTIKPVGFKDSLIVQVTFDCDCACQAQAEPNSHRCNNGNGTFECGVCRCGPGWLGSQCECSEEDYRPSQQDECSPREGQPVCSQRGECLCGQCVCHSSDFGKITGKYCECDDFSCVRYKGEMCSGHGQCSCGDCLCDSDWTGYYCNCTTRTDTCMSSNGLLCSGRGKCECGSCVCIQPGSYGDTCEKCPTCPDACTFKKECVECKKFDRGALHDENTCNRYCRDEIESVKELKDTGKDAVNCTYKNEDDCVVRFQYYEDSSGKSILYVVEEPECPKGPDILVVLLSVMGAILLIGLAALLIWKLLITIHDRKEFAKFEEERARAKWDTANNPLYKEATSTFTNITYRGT
T1 sequence (P08514 32-887 limits assumed): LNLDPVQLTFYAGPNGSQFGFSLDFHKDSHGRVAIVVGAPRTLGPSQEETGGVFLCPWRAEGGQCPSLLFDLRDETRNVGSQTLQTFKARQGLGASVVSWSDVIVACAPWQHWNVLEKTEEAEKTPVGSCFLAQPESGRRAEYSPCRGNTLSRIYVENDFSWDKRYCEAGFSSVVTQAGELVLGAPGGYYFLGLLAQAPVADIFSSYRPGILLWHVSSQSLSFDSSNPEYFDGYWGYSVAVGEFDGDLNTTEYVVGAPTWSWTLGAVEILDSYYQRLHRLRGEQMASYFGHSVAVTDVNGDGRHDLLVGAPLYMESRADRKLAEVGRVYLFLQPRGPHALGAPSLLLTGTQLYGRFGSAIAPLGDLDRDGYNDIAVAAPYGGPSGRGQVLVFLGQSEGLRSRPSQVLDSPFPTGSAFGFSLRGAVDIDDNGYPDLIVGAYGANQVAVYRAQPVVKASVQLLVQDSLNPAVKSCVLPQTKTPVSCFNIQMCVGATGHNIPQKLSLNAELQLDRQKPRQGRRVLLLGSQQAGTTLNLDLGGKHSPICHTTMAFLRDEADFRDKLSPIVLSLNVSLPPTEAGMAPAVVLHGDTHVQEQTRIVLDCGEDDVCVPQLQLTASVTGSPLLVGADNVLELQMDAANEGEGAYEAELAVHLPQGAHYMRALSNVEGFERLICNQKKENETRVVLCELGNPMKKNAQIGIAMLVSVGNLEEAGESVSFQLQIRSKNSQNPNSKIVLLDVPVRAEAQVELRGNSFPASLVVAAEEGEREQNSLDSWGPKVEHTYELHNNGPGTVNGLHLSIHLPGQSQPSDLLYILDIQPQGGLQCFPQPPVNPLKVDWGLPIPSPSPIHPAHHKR
T1 sequence (P08514 891-1039 limits assumed): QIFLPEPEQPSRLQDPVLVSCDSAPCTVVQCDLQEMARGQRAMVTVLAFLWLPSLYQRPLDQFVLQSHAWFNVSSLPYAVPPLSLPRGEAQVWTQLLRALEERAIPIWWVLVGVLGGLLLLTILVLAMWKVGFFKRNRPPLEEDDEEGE

By IC50 is commonly meant the point on the concentration scale where inhibition reaches its midpoint. In turn, `N=C(N)NCCCCCCCC(=O)N[C@@H](CC(=O)O)C(=O)N[C@@H](Cc1ccccc1)C(=O)O` came in with an IC50 in experiment [1] of 0.6 µM.

For the compound `N=C(N)NCCCCCCCC(=O)N[C@@H](CC(=O)O)C(=O)NCCc1ccccc1`, the IC50 in experiment [1] came to 30 µM. This IC50 lies about 50-fold higher than the previous one.

As for `N=C(N)NCCCCCCCC(=O)N[C@@H](CC1N=NN=N1)C(=O)N[C@@H](Cc1ccccc1)C(=O)O`, the IC50 result in experiment [2] and in experiment [3] was “Not Active” in each case.

On to `N=C(N)NCCCCCCCC(=O)N[C@@H](CC(=O)O)C(=O)N[C@@H](Cc1ccccc1)C1N=NN=N1`, for which the IC50 in experiment [4] was 2 µM.
